Published values of several laboratories.
Target: Casein kinase I isoform delta (CSNK1D, Homo sapiens, UniProt P48730)

| SMILES | effect on | method | tested at | remaining binding |
| --- | --- | --- | --- | --- |
| CNC(=O)[C@@H]1CC[C@@H](n2c(-c3ccc4cnccc4c3)nc3ccc(C(=O)NCc4cccc(C(N)=O)c4)cc32)C1 | binding | competition with immobilised ligand | 1 µM | 100% |
| Cc1cc(C)c(-n2ccn3nc(-c4cccnc4)cc23)cc1NC(=O)c1cc(C#N)cc(S(F)(F)(F)(F)F)c1 | cell-free assay | competition with immobilised ligand | 0.1 µM | 100% |
| C[C@@H]1CCN(c2nccc(-c3cnn4ncccc34)n2)C1 | binding | – | 1 µM | 64% |
| COc1ccc2c(c1)O[C@H](c1ccc(OC)c(OC)c1)C[C@@H]2NC(=O)C1(c2ccc3c(c2)OC(F)(F)O3)CC1 | cell-free assay | competition with immobilised ligand | 1 µM | 92% |
| CC1CCCN1c1nccc(-c2cnn3ncccc23)n1 (stereo not drawn) | binding | – | 1 µM | 100% |
| COc1cnc(Nc2cccc(S(N)(=O)=O)c2)nc1N1CCN(c2ccccc2)CC1 | binding | competition with immobilised ligand | 1 µM | 97% |
| O=C(Nc1c[nH]nc1C(=O)NC1CCNCC1)c1cc(F)cc(F)c1 | binding | competition with immobilised ligand | 1 µM | 95% |
| N#Cc1ccccc1CSc1nnc2c(n1)[nH]c1ccccc12 | binding | competition with immobilised ligand | 10 µM | 86% |
| O=C(c1ccc(Nc2nccc(-c3cc4ccccc4s3)n2)cc1)N1CCC(N2CCCC2)CC1 | binding | competition with immobilised ligand | 1 µM | 100% |
| N#Cc1ccc(Nc2ccc3[nH]c(=O)[nH]c3c2)c(Cl)c1 | cell-free assay | competition with immobilised ligand | 1 µM | 100% |
| COc1ncc2cc3ccccc3nc2c1C#N | cell-free assay | competition with immobilised ligand | 5 µM | 93% |
| C[C@@H]1CN(c2cc(-c3n[nH]c4ccc(OC5(C)CC5)cc34)ncn2)C[C@H](C)O1 | cell-free assay | competition with immobilised ligand | 0.1 µM | 80% |
| Cc1cnn2ncc(-c3ccnc(N(C)C)n3)c2c1 | binding | – | 1 µM | 69% |
| CNCc1ccccc1-c1csc([C@@H](C)Nc2nc(C)nc3cc(OC)c(OC)cc23)c1 | cell-free assay | competition with immobilised ligand | 1 µM | 82% |
| C[C@@H](c1ccc(-n2cnc3c(N)ncnc32)cc1)N1CCc2nn(C)c(Cc3ccccc3)c2C1=O | binding | competition with immobilised ligand | 0.1 µM | 76% |
| CCOCCn1cc(C(=O)Nc2ccc(-n3nc(-c4cccnc4)cc3C(F)(F)F)cn2)ccc1=O | cell-free assay | competition with immobilised ligand | 1 µM | 100% |
| Cc1cnc(Nc2ccc(C(=O)N3CCC(N4CCCC4)CC3)cc2)nc1-c1cc2ccccc2s1 | binding | competition with immobilised ligand | 1 µM | 100% |
| CN(C)c1ncc(F)c(-c2cnn3ncccc23)n1 | binding | – | 1 µM | 100% |
| O=C(NCCCN1CCOCC1)c1ccc(Nc2nccc(-c3cc4ccccc4s3)n2)cc1 | binding | competition with immobilised ligand | 1 µM | 92% |
| CN(c1nccc(-c2cnn3ncccc23)n1)C1CC1 | binding | – | 1 µM | 100% |
| c1cncc(-c2cccc(Nc3nccc(NC4CCCCC4)n3)c2)c1 | binding | competition with immobilised ligand | 10 µM | 55% |
| CC(=O)C1=C(C)N(c2cccc(C(F)(F)F)c2)C(=O)N[C@@H]1c1ccc(C#N)nc1 | cell-free assay | competition with immobilised ligand | 1 µM | 100% |
| c1cnn2ncc(-c3ccnc(N4CCC45COC5)n3)c2c1 | binding | – | 1 µM | 41% |
| COC(=O)Nc1nc2ccc(C(=O)c3ccccc3)cc2[nH]1 | cell-free assay | competition with immobilised ligand | 10 µM | 36% |
